Measured values published in ChEMBL document CHEMBL4024777, “Discovery of LY3104607: A Potent and Selective G Protein-Coupled Receptor 40 (GPR40) Agonist with Optimized Pharmacokinetic Properties to Support Once Daily Oral Treatment in Patients with Type 2 Diabetes Mellitus” (J Med Chem, 2018).
Active and inactive are the calls of the source. The rule behind the calls is not given here.

What was measured:
[1] = biological target: T1, Peroxisome proliferator-activated receptor gamma (Homo sapiens) (UniProt P37231); assay: Displacement of [3H]-agonist from human PPARgamma expressed in baculovirus infecetd Sf9 cells system up to 30 uM after 10 hrs in presence of DR2 by scintillation proximity assay
T1 sequence (whole entry): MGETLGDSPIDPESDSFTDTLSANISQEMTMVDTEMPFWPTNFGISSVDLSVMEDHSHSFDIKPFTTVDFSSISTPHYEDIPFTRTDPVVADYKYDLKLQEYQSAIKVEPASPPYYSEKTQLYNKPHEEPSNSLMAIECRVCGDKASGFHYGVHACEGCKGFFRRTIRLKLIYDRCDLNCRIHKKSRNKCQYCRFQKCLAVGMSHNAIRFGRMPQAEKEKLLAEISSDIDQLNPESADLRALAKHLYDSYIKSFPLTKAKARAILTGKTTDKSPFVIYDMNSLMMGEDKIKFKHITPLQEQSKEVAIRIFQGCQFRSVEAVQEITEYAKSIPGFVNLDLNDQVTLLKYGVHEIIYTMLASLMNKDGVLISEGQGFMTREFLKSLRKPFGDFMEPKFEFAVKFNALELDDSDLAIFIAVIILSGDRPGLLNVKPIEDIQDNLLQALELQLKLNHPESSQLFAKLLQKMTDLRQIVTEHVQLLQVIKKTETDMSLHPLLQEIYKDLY
Procedure, shortened: (§1)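 PPAR alpha, delta and gamma binding and functional activity were each tested at concentrations up to 30 µM.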

[2] = biological target: T1, Peroxisome proliferator-activated receptor gamma (Homo sapiens); assay: Agonist activity at […] human PPARgamma expressed in African green monkey CV1 cells up to 30 uM after 24 hrs by luciferase reporter gene assay; assay type: cell-based; procedure, shortened: as §1
[3] = Half life in Sprague-Dawley rat at 1 mg/kg, iv; assay type: ADME, organism-based; settings: in vivo
[4] = Cmax in Beagle dog at 3 mg/kg, po; assay type: ADME, organism-based, Canis lupus familiaris; set-up: dose 3 mg/kg, route oral; settings: in vivo
[5] = AUC (0 to 24 hrs) in Sprague-Dawley rat at 100 mg/kg, po; assay type: ADME, organism-based; set-up: dose 100 mg/kg, time < 24 hr, route oral; settings: in vivo
[6] = Metabolic stability in human microsomes assessed as compound metabolized after 30 mins; assay type: ADME, Microsome; settings: read-out: Drug metabolism
Procedure, shortened: (§2)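 Compound incubated 30 min with liver microsomes from mouse, rat, dog or human. Percent of compound metabolized recorded, as mean (SEM, n).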

[7] = Cmax in Sprague-Dawley rat at 500 mg/kg, po; assay type: ADME, organism-based; set-up: dose 500 mg/kg, route oral; settings: in vivo
[8] = Aqueous solubility of the compound at pH 7.4; assay type: physicochemical
Procedure, shortened: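 Solubility was measured by DMSO/aqueous precipitation at pH 7.4 and reported as the last soluble concentration.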

[9] = biological target: T2, Peroxisome proliferator-activated receptor delta (Homo sapiens) (UniProt Q03181); assay: Displacement of [3H]-agonist from human PPARdelta expressed in baculovirus infecetd Sf9 cells system up to 30 uM after 10 hrs in presence of DR2 by scintillation proximity assay; procedure, shortened: as §1
T2 sequence (whole entry): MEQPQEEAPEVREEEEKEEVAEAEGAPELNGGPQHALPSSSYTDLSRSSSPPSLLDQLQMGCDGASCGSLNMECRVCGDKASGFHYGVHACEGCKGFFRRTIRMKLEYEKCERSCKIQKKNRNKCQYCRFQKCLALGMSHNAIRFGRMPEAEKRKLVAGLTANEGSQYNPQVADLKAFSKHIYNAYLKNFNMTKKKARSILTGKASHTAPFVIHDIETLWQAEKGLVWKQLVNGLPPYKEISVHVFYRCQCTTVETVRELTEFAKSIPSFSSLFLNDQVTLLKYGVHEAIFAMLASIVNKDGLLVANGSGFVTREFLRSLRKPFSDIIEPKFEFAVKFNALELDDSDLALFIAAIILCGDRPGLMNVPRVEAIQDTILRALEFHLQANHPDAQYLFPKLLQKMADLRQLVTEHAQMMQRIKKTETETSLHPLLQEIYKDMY

3T3-L1 = assay: Induction of adipogenesis in mouse 3T3L1 cells; assay type: functional, cell-based
Procedure, shortened: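 Adipogenesis was assessed in 3T3-L1 cells.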

[10] = biological target: Free fatty acid receptor 1 (Rattus norvegicus) (UniProt Q8K3T4); assay: Agonist activity at GPR40 in Sprague-Dawley rat islets assessed as glucose-stimulated insulin secretion levels at 3 uM in presence of 11.2 mM glucose by ELISA (reference value: 6.24 ng/ml)
[11] = biological target: T3, Free fatty acid receptor 1 (Homo sapiens, UniProt O14842); assay: Agonist activity at human PK-tagged GPR40 expressed in HEK293 cells assessed as EA-tagged beta-arrestin recruitment after 90 mins in presence of 1 % heat inactivated FBS by beta-galactosidase reporter gene assay relative to untreated control; assay type: cell-based
[12] = Drug metabolism in mouse hepatocytes assessed as glucuronidation; assay type: ADME, cell-based, Hepatocyte
[13] = Tmax in Beagle dog at 100 mg/kg, po; assay type: ADME, organism-based, Canis lupus familiaris; settings: in vivo
Procedure, shortened: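 Dogs dosed orally at 30, 100 or 300 mg/kg, N = 2 per dose.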

Cytochrome P450 3A4 = Cytochrome P450 3A4 (Homo sapiens, UniProt P08684); assay: Inhibition of human CYP3A4; assay type: ADME
[14] = AUC (0 to 24 hrs) in Beagle dog at 100 mg/kg, po; assay type: ADME, organism-based, Canis lupus familiaris; set-up: time < 24 hr, dose 100 mg/kg, route oral; settings: in vivo
[15] = biological target: T3, Free fatty acid receptor 1; assay: Agonist activity at human PK-tagged GPR40 expressed in HEK293 cells assessed as EA-tagged beta-arrestin recruitment after 90 mins in presence of 1 % heat inactivated FBS by beta-galactosidase reporter gene assay; assay type: cell-based
Rattus norvegicus = assay: Antidiabetic activity in po dosed Zucker fa/fa rat assessed as reduction in blood glucose AUC administered daily for 21 days followed by OGTT at 1 hr after compound dosing and measured 60 mins post glucose challenge by oral glucose tolerance test; assay type: functional
[16] = Solubility of the compound in DMSO at pH 7.4 by aqueous precipitation assay; assay type: physicochemical
Procedure, shortened: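 DMSO stock diluted into aqueous buffer at pH 7.4 in a precipitation assay. Result reported as the last soluble concentration, upper limit 100 µM.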

[17] = Intrinsic clearance in human hepatocytes; assay type: ADME, cell-based, Hepatocyte
[18] = biological target: Free fatty acid receptor 1 (Rattus norvegicus) (UniProt Q8K3T4); assay: Agonist activity at GPR40 in Sprague-Dawley rat islets assessed as potentiation of glucose-stimulated insulin secretion at 1 to 10 uM in presence of […] glucose by ELISA
[19] = Cmax in Sprague-Dawley rat at 1 mg/kg, po; assay type: ADME, organism-based; set-up: dose 1 mg/kg, route oral; settings: in vivo
[20] = Metabolic stability in rat microsomes assessed as compound metabolized after 30 mins; assay type: ADME, Microsome; settings: read-out: Drug metabolism; procedure, shortened: as §2
[21] = AUC (0 to 24 hrs) in Sprague-Dawley rat at 10 mg/kg, po; assay type: ADME, organism-based; set-up: dose 10 mg/kg, time < 24 hr, route oral; settings: in vivo
Cytochrome P450 2D6 = Cytochrome P450 2D6 (Homo sapiens, UniProt P10635); assay: Inhibition of human CYP2D6; assay type: ADME
[22] = AUC (0 to 24 hrs) in Beagle dog at 3 mg/kg, po; assay type: ADME, organism-based, Canis lupus familiaris; set-up: time < 24 hr, dose 3 mg/kg, route oral; settings: in vivo
[23] = Initial plasma concentration in Sprague-Dawley rat at 1 mg/kg, iv; assay type: ADME, organism-based
[24] = biological target: T2, Peroxisome proliferator-activated receptor delta (Homo sapiens); assay: Agonist activity at GAL4-fused human PPARdelta expressed in African green monkey CV1 cells up to 30 uM after 24 hrs by luciferase reporter gene assay; assay type: cell-based; procedure, shortened: as §1
[25] = Cmax in Beagle dog at 300 mg/kg, po; assay type: ADME, organism-based, Canis lupus familiaris; set-up: dose 300 mg/kg, route oral; settings: in vivo
[26] = Clearance in Beagle dog at 1 mg/kg, iv; assay type: ADME, organism-based, Canis lupus familiaris; settings: in vivo
[27] = Clearance in Sprague-Dawley rat at 1 mg/kg, iv; assay type: ADME, organism-based; settings: in vivo
[28] = Drug metabolism in rat hepatocytes assessed as metabolite-A formation; assay type: ADME, cell-based, Hepatocyte

T3 sequence (O14842 whole entry): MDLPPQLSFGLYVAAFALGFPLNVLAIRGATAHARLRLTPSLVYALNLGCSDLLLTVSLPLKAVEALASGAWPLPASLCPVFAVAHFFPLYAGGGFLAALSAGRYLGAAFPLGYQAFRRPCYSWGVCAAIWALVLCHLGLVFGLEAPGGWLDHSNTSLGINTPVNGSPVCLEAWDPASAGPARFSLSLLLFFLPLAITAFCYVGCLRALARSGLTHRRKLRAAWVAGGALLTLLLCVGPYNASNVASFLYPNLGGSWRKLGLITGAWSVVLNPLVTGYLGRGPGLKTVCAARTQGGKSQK
Free fatty acid receptor 1 (Rattus norvegicus), sequence (Q8K3T4 whole entry): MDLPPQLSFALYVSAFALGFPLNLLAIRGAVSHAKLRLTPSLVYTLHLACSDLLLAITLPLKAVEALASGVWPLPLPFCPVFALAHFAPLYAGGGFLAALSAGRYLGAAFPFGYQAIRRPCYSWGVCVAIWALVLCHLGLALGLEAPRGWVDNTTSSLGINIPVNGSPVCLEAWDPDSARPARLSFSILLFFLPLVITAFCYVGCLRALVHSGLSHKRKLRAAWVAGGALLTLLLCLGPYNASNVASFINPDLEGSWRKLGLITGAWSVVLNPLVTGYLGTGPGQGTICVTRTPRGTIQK
Cytochrome P450 2D6, sequence (P10635 whole entry): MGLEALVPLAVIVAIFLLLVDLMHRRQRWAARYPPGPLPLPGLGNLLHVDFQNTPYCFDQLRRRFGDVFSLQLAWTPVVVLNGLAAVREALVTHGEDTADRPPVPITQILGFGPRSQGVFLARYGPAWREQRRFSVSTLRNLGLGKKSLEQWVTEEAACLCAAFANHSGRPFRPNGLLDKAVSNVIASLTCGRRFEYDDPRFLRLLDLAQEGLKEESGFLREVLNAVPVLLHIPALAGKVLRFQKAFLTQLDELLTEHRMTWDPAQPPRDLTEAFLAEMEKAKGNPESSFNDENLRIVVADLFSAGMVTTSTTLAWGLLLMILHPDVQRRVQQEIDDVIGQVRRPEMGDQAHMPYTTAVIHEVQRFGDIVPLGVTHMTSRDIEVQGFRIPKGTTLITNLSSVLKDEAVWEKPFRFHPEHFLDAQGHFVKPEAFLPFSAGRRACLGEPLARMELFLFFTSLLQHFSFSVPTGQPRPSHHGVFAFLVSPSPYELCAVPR
Cytochrome P450 3A4, sequence (P08684 whole entry): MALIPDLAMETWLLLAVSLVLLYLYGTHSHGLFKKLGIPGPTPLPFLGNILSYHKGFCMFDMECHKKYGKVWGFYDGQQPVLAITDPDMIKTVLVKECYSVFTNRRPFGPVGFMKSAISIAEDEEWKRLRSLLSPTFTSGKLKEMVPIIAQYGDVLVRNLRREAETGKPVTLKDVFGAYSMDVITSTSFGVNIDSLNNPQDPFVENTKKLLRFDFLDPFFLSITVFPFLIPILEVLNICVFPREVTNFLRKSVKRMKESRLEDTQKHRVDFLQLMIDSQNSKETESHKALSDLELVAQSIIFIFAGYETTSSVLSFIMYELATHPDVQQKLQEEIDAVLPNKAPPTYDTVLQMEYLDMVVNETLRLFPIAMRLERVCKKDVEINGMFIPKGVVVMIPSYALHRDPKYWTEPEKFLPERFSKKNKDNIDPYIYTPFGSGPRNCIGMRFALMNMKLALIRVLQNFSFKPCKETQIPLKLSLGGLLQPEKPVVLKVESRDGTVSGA

SMILES: CC#C[C@@H](CC(=O)O)c1ccc(OCc2ccc3nc(-c4c(C)cccc4C)nn3c2)cc1
- Activity [1]: inactive
- Activity [2]: inactive
- half-life [3]: 3.98 h
- Cmax [4]: 9900 ng/mL
- AUC(0-t) at 24 h [5]: 2870 µg·h/mL
- metabolised at 0.5 h [6]: 5%
- Cmax [7]: 281000 ng/mL
- solubility [8]: > 100 µM
- Activity [9]: inactive
- Activity (3T3-L1): inactive
- Activity [10]: 20.2 ng/mL
- %max [11]: 124%
- Drug metabolism [12]: Metabolite_Detected
- Tmax [13]: 3 h
- IC50 (Cytochrome P450 3A4): > 60 µM
- AUC(0-t) at 24 h [14]: 3320 µg·h/mL
- EC50 [15]: 0.108 µM
- ED90 (Rattus norvegicus): 5 mg/kg
- solubility kinetic [16]: > 100 µM
- K [17]: 0.099 h⁻¹
- Activity [18]: inactive
- Cmax [19]: 3380 ng/mL
- metabolised at 0.5 h [20]: 10%
- AUC(0-t) at 24 h [21]: 215 µg·h/mL
- IC50 (Cytochrome P450 2D6): > 60 µM
- AUC(0-t) at 24 h [22]: 52.8 µg·h/mL
- C0 [23]: 4340 ng/mL
- Activity [24]: inactive
- Cmax [25]: 277000 ng/mL
- clearance [26]: 0.601 mL/min/kg
- clearance [27]: 1.32 mL/min/kg
- Drug metabolism [28]: Metabolite_Detected
